Published values gathered from unrelated publications.
Each line is one published result; the experiments were not run side by side.
Target: Serine/threonine-protein kinase 32B (STK32B, Homo sapiens, UniProt Q9NY57)

SMILES | read-out | mode | method | tested at | quantity | result
CS(=O)(=O)c1cc(C2(NC(=O)c3cncc4c3cnn4-c3ccc(F)cc3)CC2)ccn1 | cell-free assay |  | competition with immobilised ligand | 1 µM | remaining binding | 100%
CN1CC(Oc2cnc(C#N)cc2-c2ccn3nc(NC(=O)C4CC4)cc3c2)C1 | enzyme activity | inhibitor |  | 1 µM | inhibition | -2%
Nc1ncnc2occ(-c3ccc(NC(=O)Nc4cc(C(F)(F)F)ccc4F)cc3)c12 | cell-free assay |  |  | 20 µM | remaining signal | 0.9%
Cc1sc(C(=O)NC2COC2)cc1-n1cc(NC(=O)Nc2c(F)cccc2Cl)cn1 | enzyme activity | inhibitor |  | 10 µM | remaining activity | 89.8%
COc1ccc2c(c1)O[C@@H](c1ccc(OC)c(OC)c1)C[C@H]2NC(=O)C1(c2ccc3c(c2)OC(F)(F)O3)CC1 | cell-free assay |  | competition with immobilised ligand | 1 µM | remaining binding | 100%
O=C(Nc1cnn(-c2csc(C(=O)NC3COC3)c2)c1)Nc1ccccc1Cl | enzyme activity | inhibitor |  | 5 µM | remaining activity | 122%
COc1cc(Cl)c(C(=O)N[C@@H](CN[C@H]2CC[C@@H](N)CC2)Cc2ccc(C#N)cc2)cc1-c1ccc(CN[C@H](C)c2ccc(C)cc2)o1 | enzyme activity | inhibitor |  | 1 µM | remaining activity | 102%
CC(C)(O)[C@H]1CC[C@H](Nc2ccc3ncc(-c4cccc(C(F)(F)F)c4)n3n2)CC1 | enzyme activity | inhibitor |  | 1 µM | remaining activity | 96.8%
Cc1ccc(C(=O)Nc2ccc(CN3CCN(C)CC3)c(C(F)(F)F)c2)cc1C#Cc1cnc2cccnn12 | cell-free assay |  |  | 23.5 nM | remaining signal | 98%
